Measurements taken from ChEMBL document CHEMBL4304759, “Identifying Novel Anti-Osteoporosis Leads with a Chemotype-Assembly Approach” (J Med Chem, 2019).
Activity calls are given as the source filed them. The rule behind the calls is not given here.

Assays:
C3H 10T1/2 [1] = experiment: Osteogenic activity in mouse C3H10T1/2 cells assessed as effect on osteogenic medium-induced osteoblast differentiation by measuring calcium deposition at 0.1 to 10 uM after 14 days by alizarin red dye-based assay; type: cell-based; conditions: c3h 10t1/2, 336 h
Method in brief: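 C3H10T1/2 cells were seeded at 5×10^4 cells/cm² in α-MEM with 10% FBS for 24 h. Osteogenic induction used medium with 5% FBS, 10⁻⁷ M dexamethasone, 50 μM ascorbic acid and 10 mM β-glycerol-phosphate, with or without compound, for 14 days. Cells were fixed in 4.0% formaldehyde and stained with 0.1% Alizarin red (pH 4.4) for 5 min at room temperature.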

BMDM [2] = experiment: (§1) Anti-osteoporosis activity in C57BL/6 mouse bone marrow macrophages assessed as inhibition of M-CSF/RANKL-induced osteoclast differentiation by measuring reduction in TRAcP gene expression at 0.1 uM supplemented with fresh medium containing compounds every 2 days for 5 by trizol-reagent based RT-PCR analysis; type: functional, cell-based
Method in brief: (§2)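 BMMs from femur/tibia of six-week-old C57BL/6 mice, seeded at 1×10^5 cells/well in complete α-MEM (10% FBS) with M-CSF 30 ng/mL and GST-rRANKL 100 ng/mL, with or without compound at 0.1 μM for 5 days. RNA extracted with TRIzol, reverse-transcribed, then qPCR with SYBR-type premix: 40 cycles of 95 °C 10 s, 56 °C 10 s, 72 °C 30 s.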

Rattus norvegicus [3] = experiment: Anti-osteoporosis activity in ovariectomized Sprague-Dawley rat assessed as femur bone mineral density loss at 10 mg/kg/day, po for 3 months measured post-last dose by dual energy X-ray absorptiometry (RVb = 19%); type: functional
Rattus norvegicus [4] = experiment: Anti-osteoporosis activity in ovariectomized Sprague-Dawley rat assessed as reduction in serum CTX1 level at 10 mg/kg/day, po for 3 months measured post-last dose; type: functional, organism-based
[5] = Toxicity in ovariectomized Sprague-Dawley rat assessed as effect on alanine aminotransferase level at 10 mg/kg/day, po for 3 months measured post-last dose; type: organism-based; conditions: in vivo
BMDM [6] = experiment: as §1, with “c-FOS” for “TRAcP”; type: functional, cell-based; method in brief: as §2
[7] = Toxicity in ovariectomized Sprague-Dawley rat assessed as effect on creatinine level at 10 mg/kg/day, po for 3 months measured post-last dose; type: organism-based; conditions: in vivo
[8] = Toxicity in ovariectomized Sprague-Dawley rat assessed as effect on alkaline phosphatase level at 10 mg/kg/day, po for 3 months measured post-last dose; type: organism-based; conditions: in vivo
[9] = Toxicity in ovariectomized Sprague-Dawley rat assessed as effect on total cholesterol level at 10 mg/kg/day, po for 3 months measured post-last dose; type: organism-based; conditions: in vivo
BMDM [10] = experiment: Anti-osteoporosis activity in C57BL/6 mouse bone marrow macrophages assessed as inhibition of M-CSF/RANKL-induced osteoclast differentiation by measuring reduction in hydroxyapatite resorption at 0.01 to 1 uM measured after 48 hrs by microscopic analysis; type: functional, cell-based
Method in brief: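 BMMs were driven to mature osteoclasts with GST-rRANKL plus M-CSF (30 ng/mL) on collagen-coated plates. Equal numbers were reseeded onto hydroxyapatite-coated wells with GST-rRANKL/M-CSF, with or without compound, for 48 h. Cells were bleached off, resorbed areas imaged by inverted microscope, and percent surface resorbed quantified.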

Rattus norvegicus [11] = experiment: Anti-osteoporosis activity in ovariectomized Sprague-Dawley rat assessed as reduction in serum PINP level at 10 mg/kg/day, po for 3 months measured post-last dose; type: functional, organism-based
[12] = Toxicity in ovariectomized Sprague-Dawley rat assessed as effect on total triglyceride level at 10 mg/kg/day, po for 3 months measured post-last dose; type: organism-based; conditions: in vivo
Rattus norvegicus [13] = experiment: Anti-osteoporosis activity in ovariectomized Sprague-Dawley rat assessed as reduction in femur bone mass loss at 10 mg/kg/day, po for 3 months measured post-last dose by micro-CT analysis; type: functional, organism-based
BMDM [14] = experiment: as §1, with “NFATc1” for “TRAcP”; type: functional, cell-based; method in brief: as §2
[15] = Toxicity in ovariectomized Sprague-Dawley rat assessed as effect on aspartate transaminase level at 10 mg/kg/day, po for 3 months measured post-last dose; type: organism-based; conditions: in vivo
C3H 10T1/2 [16] = experiment: Cytotoxicity against mouse C3H10T1/2 cells assessed as effect on cell viability at 0.1 to 100 uM measured after 48 to 72 hrs by CCK8 assay; type: cell-based; conditions: c3h 10t1/2, 100 µM
Method in brief: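 C3H10T1/2 cells in log phase were seeded at 6×10^3 per well and held 24 h. They were then exposed to DMSO vehicle or compound at 0.1–100 μM for 48 h or 72 h. CCK-8 was added for 30 min at 37 °C and absorbance read at 450 nm.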

[17] = Toxicity in ovariectomized Sprague-Dawley rat assessed as effect on blood urea nitrogen level at 10 mg/kg/day, po for 3 months measured post-last dose; type: organism-based; conditions: in vivo
[18] = Cardiotoxicity in ovariectomized Sprague-Dawley rat assessed as effect on heart at 10 mg/kg/day, po for 3 months measured post-last dose; type: toxicity, organism-based; conditions: in vivo
[19] = Pulmonary toxicity in ovariectomized Sprague-Dawley rat assessed as effect on lung at 10 mg/kg/day, po for 3 months measured post-last dose; type: organism-based; conditions: in vivo
Rattus norvegicus [20] = experiment: Effect on serum RANKL level in ovariectomized Sprague-Dawley rat at 10 mg/kg/day, po for 3 months measured post-last dose; type: organism-based; conditions: in vivo
BMDM [21] = experiment: as §1, with “MMP9” for “TRAcP”; type: functional, cell-based; method in brief: as §2
[22] = Hepatotoxicity in ovariectomized Sprague-Dawley rat assessed as effect on liver at 10 mg/kg/day, po for 3 months measured post-last dose; type: toxicity, organism-based; conditions: in vivo
[23] = Toxicity in ovariectomized Sprague-Dawley rat assessed as effect on uterus at 10 mg/kg/day, po for 3 months measured post-last dose; type: organism-based; conditions: in vivo
[24] = Toxicity in ovariectomized Sprague-Dawley rat assessed as effect on thymus at 10 mg/kg/day, po for 3 months measured post-last dose; type: organism-based; conditions: in vivo
BMDM [25] = experiment: Anti-osteoporosis activity in C57BL/6 mouse bone marrow macrophages assessed as inhibition of M-CSF/RANKL-induced osteoclast differentiation supplemented with fresh medium containing compounds every 2 days for 5 measured post-last dose by TRAP staining based assay; type: functional, cell-based
Method in brief: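 Mouse (C57BL/6, 6-week) BMMs were plated at 6×10³ cells/well with M-CSF 30 ng/mL overnight, then given complete α-MEM with M-CSF and GST-rRANKL 100 ng/mL plus compound at varied concentrations, refreshed every 2 days. At day 5 cells were fixed in 4% paraformaldehyde and TRAcP-stained; TRAcP+ cells with >3 nuclei were counted.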

Rattus norvegicus [26] = experiment: Anti-osteoporosis activity in ovariectomized Sprague-Dawley rat assessed as reduction in serum osteocalcin level at 10 mg/kg/day, po for 3 months measured post-last dose; type: functional, organism-based
[27] = Toxicity in ovariectomized Sprague-Dawley rat assessed as effect on spleen at 10 mg/kg/day, po for 3 months measured post-last dose; type: organism-based; conditions: in vivo
[28] = Renal toxicity in ovariectomized Sprague-Dawley rat assessed as effect on kidney at 10 mg/kg/day, po for 3 months measured post-last dose; type: organism-based; conditions: in vivo

IC50 (BMDM [25]; C57BL/6, BMDM, 5 days): 2 nM
Structure (SMILES): O=C(Cn1cc(-c2ccncc2)nn1)Nc1nccs1
Activity (C3H 10T1/2 [1]): Non-Toxic | inhibition (BMDM [2]): Active | Activity (Rattus norvegicus [3]): 8% | Activity (Rattus norvegicus [4]): Active | Activity [5]: Non-Toxic | inhibition (BMDM [6]): Active | Activity [7]: Non-Toxic | Activity [8]: Non-Toxic | Activity [9]: Non-Toxic | inhibition (BMDM [10]): Active | Activity (Rattus norvegicus [11]): Active | Activity [12]: Non-Toxic | Activity (Rattus norvegicus [13]): inactive | inhibition (BMDM [14]): Active | Activity [15]: Non-Toxic | Activity (C3H 10T1/2 [16]): Non-Toxic | Activity [17]: Non-Toxic | Activity [18]: Non-Toxic | Activity [19]: Non-Toxic | Activity (Rattus norvegicus [20]): Non-Toxic | inhibition (BMDM [21]): Active | Activity [22]: Non-Toxic | Activity [23]: Non-Toxic | Activity [24]: Non-Toxic | inhibition (BMDM [25]): Dose-dependent effect | Activity (Rattus norvegicus [26]): Active | Activity [27]: Non-Toxic | Activity [28]: Non-Toxic
